CYP2C9 inh = human CYP2C9 inhibition | P11712 | CYP2C9 Supersomes, luciferin-H conversion, luminescence | inhibition, % at 5 µM | 20% of 96,000 active;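 active means blocking of liver enzyme CYP2C9 beyond about 50% at 5 µM, limit read from the data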
CYP2C19 activ = increases human CYP2C19 enzyme activity; P33261; recombinant CYP2C19, luciferin-H EGE luminescence; hits give high values; 0 = fully inhibited enzyme, 1 = untreated enzyme; 96,000 tested, under 10 active; activation factor at 5 µM;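 active means activation factor of at least 2 at 5 µM in the primary screen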
CYP2C19 inh = human CYP2C19 inhibition | inhibition, % at 5 µM | P33261 | 21% of 96,000 active | CYP2C19 Supersomes, luciferin-H EGE luminescence, 30 min;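 active means CYP2C19 inhibition above a set limit at 5 µM in the primary screen, cut at about 50% in these data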
Rev-RRE block = inhibitors of HIV-1 Rev-RRE RNA interaction | Rev peptide-RRE RNA binding, FRET | inhibition, % at 8 µM | 0.79% of 97,000 active | P05866;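 active means inhibition above the screen-wide mean plus 3 SD, cut at about 35% in these data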
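Test system: Cy5-tagged RRE RNA duplex with fluorescein-tagged Rev peptide | Read-out: % inhibition of FRET ratio versus controls | Probe or stimulus: Labelled Rev peptide | Incubation: 5 min RNA-compound premix plus 15 min binding step, 25 °C | Technique: FRET fluorescence readout | Benchmarks: DMSO low control, neomycin B high control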
CYP2C9 act = increases human cytochrome P450 2C9 activity; activation factor at 5 µM; recombinant CYP2C9, luciferin-H conversion, luminescence; hits give high values; factor 1 = untreated enzyme, 0 = blocked; 1.4% of 96,000 active;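 active means activation factor of 2 or more for CYP2C9 at a 5 µM dose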
Cav3 T inh = human Cav3.2 channel inhibition, primary screen. O95180. Cav3.2-expressing cells, Fluo-4 calcium fluorescence FDSS; hits give low values. B-score at 10 µM. 4% of 100,000 active. AID 449739;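 active means single-dose well whose peak fluorescence ratio is a statistical outlier from its plate by either plate-standardised score or position-corrected B-score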
Of the large screens only hits and unclear results are named; the others gave an inactive call; [ ] = dose if it differs, or a comment. In the library only some 27% were active in any assay of this set; here they are far more common.

COC(=O)[C@@H]1C[C@H]2CC[C@H](O)C[C@H]2N1Cc1ccc(C)s1	none (no result: CYP2C9 inh, CYP2C19 activ, CYP2C19 inh, Rev-RRE block, CYP2C9 act)
CCOc1cccc(NC(=O)C2CC(=O)N(C)C(=Nc3cccc(F)c3)S2)c1 (stereo unspecified)	CYP2C9 inh 75, CYP2C19 inh 51, Cav3 T inh -4.7
COc1ccc(-c2ncncc2-c2csc(C)n2)c(O)c1	CYP2C19 inh 88.9
Clc1ccc2c(N3CCCC3)ccnc2c1	none
CNc1nc2[nH]c(=O)c3c(c2s1)OC(N)=C(C#N)C3c1cccc(F)c1 (stereo unspecified)	Rev-RRE block 99[fluorescence artefact?] (no result: Cav3 T inh)
O=C(COC(=O)c1cccc(Oc2ccccc2)c1)NCc1ccco1	none
Cc1ccc(-c2ccc(=O)n(CC(=O)Nc3cccc(C(=O)N4CCN(C)CC4)c3)n2)cc1	none
OCC[C@H]1C[C@H](O)[C@@H](O)[C@@]2(CCCO2)O1	none (no result: CYP2C9 inh, CYP2C19 activ, CYP2C19 inh, Rev-RRE block, CYP2C9 act)
COc1ccccc1NC(=O)c1ccccc1NC(=O)c1cc(Cl)ccc1NC(=O)c1ccco1	none
CCOC(=O)c1c(C)[nH]c(C(=O)CSc2nnc(C3CC3)n2N)c1C	CYP2C9 inh 65.8, CYP2C19 inh 69.3
O=C(CCNS(=O)(=O)c1cccc2nsnc12)Nc1ccc2c(c1)OCCO2	none
COc1ccc(CCNC(=O)c2ccc(Cl)cc2)cc1	none
CN(c1cc(=O)n2ccccc2n1)C1CCCCC1	none
CCn1c(SCc2nc3ccccc3[nH]2)nnc1-c1cccs1	CYP2C19 inh 99.4
CCN=C(Nc1ccc2c(c1)OCO2)SC1CC(=O)N(c2ccc(OC)cc2)C1=O (stereo unspecified)	none (no result: CYP2C9 inh, CYP2C19 activ, CYP2C19 inh, CYP2C9 act)
COc1ccc(Cl)cc1NC(=O)c1ocnc1C	CYP2C9 act 2.6
CCOc1ccccc1CN1C(=O)c2ccccc2C1C(=O)NCC1CCCO1 (stereo unspecified)	none
COc1ccc(/C(N)=C/C(=O)C(C)(C)C)cc1	CYP2C19 inh 74.2
COc1ccc(CCNc2oc(COc3ccccc3F)nc2C#N)cc1OC	CYP2C9 inh 91, CYP2C19 inh 96, Cav3 T inh -5.1
CCc1ccc(/C(C)=N\Nc2ccc([N+](=O)[O-])cc2)cc1	Rev-RRE block 52
Cc1ccsc1/C=C/c1ccc2cccc(O)c2n1	CYP2C9 inh 72.6, CYP2C19 inh 56.8
C=CCOc1c2ccc(C(=O)NCc3ccc(C)cc3)cc2nn1C	none
Cc1cc(C)n(CCO)c(=O)n1	none
Cc1cc(-c2ccccc2)nc(N2CCC(C(=O)NCC3CCCCC3)CC2)n1	none (no result: CYP2C9 inh, CYP2C19 activ, CYP2C19 inh, CYP2C9 act, Cav3 T inh)
CC(C)N1C(=O)CCC1C(=O)NC1CCCC1 (stereo unspecified)	none
COc1ccc(OC)c(C(c2nnnn2C2CCCC2)N2CCN(c3ccccc3)CC2)c1 (stereo unspecified)	CYP2C9 inh 82, CYP2C19 inh 90 (no result: Rev-RRE block, Cav3 T inh)
CCC(C)[C@H](N)c1cn([C@@H](Cc2ccc(O)cc2)C(=O)N2CCNCC2)nn1 (stereo partly specified)	none (no result: CYP2C9 inh, CYP2C19 activ, CYP2C19 inh, Rev-RRE block, CYP2C9 act)
c1ccc2[nH]c(CSc3nc4ccccc4s3)nc2c1	CYP2C9 inh 53, CYP2C19 inh 98, Cav3 T inh -6.4
CSc1cccc(NC(=O)Nc2ccccc2)c1	none
COc1ccc(CCNc2oc(Cc3ccccc3)nc2C#N)cc1OC	CYP2C9 inh 50, CYP2C19 inh 75
Cc1ccccc1C(=O)NNC(=S)NC(=O)c1ccc(Cl)cc1Cl	Cav3 T inh -4
COC(=O)c1cc(-c2c(C)nn(-c3ccccc3)c2C)n[nH]1	none
CCc1cccc(NC(=O)c2ccc(Br)o2)c1	CYP2C19 inh 70
Cc1ccc(N(CN2CCCC2=O)C(=O)c2ccc(OC(C)C)cc2)cc1	none
COc1cccc(NC(=O)Cn2c(-c3cncs3)nc3ccccc32)c1	CYP2C9 inh 83, CYP2C19 inh 76
O=S(=O)(/N=S1/CC=CCN1S(=O)(=O)c1ccccc1)c1ccccc1 (stereo unspecified)	CYP2C9 inh 55.3
Cc1cc(C)n2nc(/C(C#N)=C/c3ccccc3)c(C#N)c2n1	none (no result: Cav3 T inh)
COc1ccc(CCN(Cc2cc3cc(C)ccc3[nH]c2=O)C(=O)N2CCCC2)cc1OC	CYP2C9 inh 98 (no result: Rev-RRE block)
COc1ccc(OCC(O)COc2ccc(OC)cc2)cc1	CYP2C19 inh 89 (no result: Rev-RRE block)
CCn1c(=O)c(-[n+]2ccccc2)c(O)c2ccccc21	none
O=C(O)c1ccc(N2C(=O)C3ON(c4ccccc4)C(c4ccccc4F)C3C2=O)cc1 (stereo unspecified)	CYP2C19 inh 51.6 (no result: Cav3 T inh)
COC(=O)c1cc(OC)c(OC)cc1N=CC1=C(O)CC(C)(C)CC1=O	none
O=C(Nc1ccc(N2C(=O)C3C4C=CC(C4)C3C2=O)cc1)Nc1cccnc1 (stereo unspecified)	CYP2C9 inh 60
CON1C(=O)C(=O)N(OC)C(C)(C)C1C (stereo unspecified)	none
Cc1cc(Br)cn2ccnc12	none (no result: Cav3 T inh)
CC1=C(C(=O)Nc2cccnc2)C(c2ccc(C(C)C)cc2)n2ncnc2N1 (stereo unspecified)	none (no result: CYP2C9 inh, CYP2C19 activ, CYP2C19 inh, CYP2C9 act)
CCC(C)(C)n1nnnc1CN1CCC(O)(c2cccc(C(F)(F)F)c2)CC1	none (no result: CYP2C9 inh, CYP2C19 activ, CYP2C19 inh, CYP2C9 act)
CCC(CC)c1nnc(NC(=O)Oc2ccccc2)s1	CYP2C9 inh 56
Cc1nc2ccc(NC(=O)NCCO)cc2s1	none
c1ccc(-n2ncc3c(NCCN4CCOCC4)ncnc32)cc1	CYP2C9 inh 51.9
CCN(CC)S(=O)(=O)c1ccc(O)c(C(=O)OCC(=O)N(C)Cc2ccccc2)c1	CYP2C9 inh 75
CCOC(=O)c1cnn2c(C(F)(F)F)cc(-c3ccccc3)nc12	CYP2C9 inh 54 (no result: Rev-RRE block)
Cc1ccc(/C=N/N2CCN(Cc3ccc(Cl)cc3)CC2)o1	CYP2C9 inh 63, CYP2C19 inh 68
O=C(O)CCSc1nc(C(F)(F)F)cc(=O)n1-c1ccccc1	none
COc1ccc2cc(C(c3nnnn3C(C)(C)C)N3CCc4ccccc4C3)c(=O)[nH]c2c1 (stereo unspecified)	CYP2C9 inh 94.0, CYP2C19 inh 65.0 (no result: Cav3 T inh)
CC(=O)c1ccc(NC(=O)CSc2nnc(Cc3cccn3C)n2-c2ccc(F)cc2)cc1	none
Cc1ccnc(N/C=C(\C#N)c2nc(-c3cccc(Br)c3)cs2)c1	Rev-RRE block 136.0[fluorescence artefact?]
O=C(NC1CCCCC1)c1ccc(COCC(F)(F)F)o1	none
O=C(c1cccc(COc2ccc(Cl)cc2Cl)c1)N1CCN(c2ccccn2)CC1	CYP2C9 inh 70, CYP2C19 inh 54, Cav3 T inh -6.2
CSc1nc(Oc2ccc3ccccc3c2)c2sccc2n1	CYP2C9 inh 87
CCOC(=O)c1ccc(NC(=O)C2CCCN(S(=O)(=O)c3cnc[nH]3)C2)cc1 (stereo unspecified)	CYP2C9 inh 95.7, CYP2C19 inh 92.2
CCC(CC)NC(=O)COC(=O)c1cccc(C)c1O	none
COC(=O)c1sccc1Oc1ccc(F)cc1[N+](=O)[O-]	none

Compound activity: PubChem BioAssay, several laboratories
